Data taken from ChEMBL document CHEMBL1138387, “Hemodynamic effects of potent and selective JNK inhibitors in anesthetized rats: implication for targeting protein kinases in metabolic diseases” (Bioorg Med Chem Lett, 2007).

Columns and labels:
Rattus norvegicus [1] = assay: Hemodynamic effect in anesthetized Sprague-Dawley rat assessed as decrease in mean arterial pressure at 10 mg/kg after 90 mins; assay type: functional, Artery; parameters: scale not given: the % may be the effect or the level left
Outline: (§1)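 Inactin-anesthetized rats; femoral artery catheters for MAP, HR and blood sampling; femoral vein for dosing and saline; LV transducer catheter for LVP/dP/dt. PVR = MAP/PBF. After 30-min control period, vehicle (10% DMSO/PEG400, 1 mL/kg) or compound infused i.v. as three ascending doses, 3, 10, 30 mg/kg, each over 30 min. Changes versus time 0 baseline; mean of three animals.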

Rattus norvegicus [2] = assay: Hemodynamic effect in anesthetized Sprague-Dawley rat assessed as decrease in heart rate at 10 mg/kg after 90 mins; assay type: functional; parameters: scale not given: the % may be the effect or the level left; outline: as §1
Rattus norvegicus [3] = assay: Hemodynamic effect in anesthetized Sprague-Dawley rat assessed as increase in cardiac contractility at 10 mg/kg after 90 mins; assay type: functional, Heart; outline: as §1
[4] = molecular target: Mitogen-activated protein kinase 8 (Homo sapiens, UniProt P45983); assay: Inhibition of JNK1
[5] = Drug level in anesthetized Sprague-Dawley rat assessed end of infusion plasma concentration at 10 mg/kg after 90 mins; assay type: ADME, organism-based; parameters: dose 10 mg/kg; conditions: iv; outline: as §1
Rattus norvegicus [6] = assay: Hemodynamic effect in anesthetized Sprague-Dawley rat assessed as decrease in peripheral vascular resistance at 10 mg/kg after 90 mins; assay type: functional; parameters: scale not given: the % may be the effect or the level left; outline: as §1

Mitogen-activated protein kinase 8, sequence (P45983 whole entry, the tested form may be a part): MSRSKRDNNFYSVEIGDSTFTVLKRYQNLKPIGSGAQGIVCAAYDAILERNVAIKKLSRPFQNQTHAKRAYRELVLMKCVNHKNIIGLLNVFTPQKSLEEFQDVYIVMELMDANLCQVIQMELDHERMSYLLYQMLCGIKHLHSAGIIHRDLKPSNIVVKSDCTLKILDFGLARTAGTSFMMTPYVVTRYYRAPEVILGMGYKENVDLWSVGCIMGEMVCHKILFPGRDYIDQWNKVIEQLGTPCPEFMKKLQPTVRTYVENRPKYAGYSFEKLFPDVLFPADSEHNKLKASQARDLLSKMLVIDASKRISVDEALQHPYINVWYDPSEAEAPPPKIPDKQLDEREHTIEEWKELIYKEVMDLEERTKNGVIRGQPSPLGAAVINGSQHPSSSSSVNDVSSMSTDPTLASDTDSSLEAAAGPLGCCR

| Structure (SMILES) | Activity (Rattus norvegicus [1]) [%] | Activity (Rattus norvegicus [2]) [%] | Activity (Rattus norvegicus [3]) [%] | IC50 [4] [nM] | concentration at 1.5 h [5] [ng/mL] | Activity (Rattus norvegicus [6]) [%] |
| --- | --- | --- | --- | --- | --- | --- |
| COc1cc[nH]c1/C=C1\C(=O)Nc2cccc(C#CC(O)c3ccc(OCCCN(C)C)cc3)c21 (stereo not drawn) | 23 | 11 | -20 | 34 | – | – |
| CCOc1nc(C(=O)NCc2cnccc2Cl)cc(N)c1C#N | 23 | – | < -15 | 30 | – | – |
| CC(C)Oc1nc(C(=O)NCc2ccc(S(C)(=O)=O)cc2)cc(O)c1C#N | <15 | – | – | > 10000 | 39900 | – |
| CS(=O)(=O)c1ccc(CNC(=O)c2cc(N)c(C#N)c(-c3ccsc3)n2)cc1 | 23 | – | – | – | – | – |
| CC(C)Oc1nc(C(=O)N(C)Cc2ccc(S(C)(=O)=O)cc2)cc(N)c1C#N | – | – | 41 | 6400 | 23600 | 46 |
| CS(=O)(=O)c1ccc(CNC(=O)c2cc(N)c(C#N)c(OCC3CC3)n2)cc1 | 24 | – | – | – | 8200 | – |
| CCOc1nc(C(=O)NCc2ccc([S+]([O-])c3ccccc3)cc2)cc(N)c1C#N (stereo not drawn) | 24 | – | 24 | 50 | – | – |
| CCOc1nc(C(=O)NCc2ccc(S(C)(=O)=O)cc2)cc(N)c1Cl | 20 | <15 | <15 | – | 14700 | 51 |
| CCOc1nc(C(=O)NCc2ccc(S(=O)(=O)c3ccccc3)cc2)cc(N)c1C#N | 24 | 11 | – | 130 | – | – |
| CCCn1c(C2CCNCC2)nc(-c2ccc(Cl)c(Cl)c2)c1-c1ccnc(NC2CCCCC2)n1 | 30 | 22 | – | – | 9000 | – |
| CCOc1nc(C(=O)NCCNc2ccc([N+](=O)[O-])cn2)cc(N)c1C#N | 20 | – | 12 | 61 | – | – |
| CS(=O)(=O)c1ccc(CNC(=O)c2cc(N)c(C#N)c(NC3CCCC3)n2)cc1 | 18 | 6 | 13 | – | 10500 | – |
| CCOc1nc(C(=O)NCc2ccc(S(C)(=O)=O)cc2)cc(N)c1C#N | 41 | <15 | <15 | – | 19300 | 25 |
